From ChEMBL document CHEMBL1944638, “Quinol derivatives as potential trypanocidal agents” (Bioorg Med Chem, 2012)

Key:
[1] = Selectivity ratio of EC50 for human MRC5 cells to EC50 for blood stream form of Trypanosoma brucei; format: ADME, cell-based; details: read-out: Ratio EC50
Outline: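 Ratio of EC50 in human MRC5 cells over EC50 in bloodstream-form T. brucei, both from 96-well HTS whole-cell assays. Each EC50 is the arithmetic mean of independent determinations, reported with SD and number of repeats.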

MRC5 = experiment: Cytotoxicity against human MRC5 cells after 3 days by resazurin-based fluorescence assay; format: cell-based; details: MRC5, 72 h
Outline: (§1)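 96-well HTS whole-cell assay against bloodstream-form T. brucei and human MRC5 cells. EC50 values are the arithmetic mean of independent determinations, with SD and number of repeats. Species selectivity is EC50 (MRC5)/EC50 (T. brucei).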

Trypanosoma brucei = experiment: Antitrypanosomal activity against blood stream form of Trypanosoma brucei after 69 hrs by resazurin-based fluorescence assay; format: functional, organism-based; outline: as §1

Row | SMILES | selectivity ratio [1] | EC50 (MRC5) [nM] | EC50 (Trypanosoma brucei) [nM]
1 | Cc1ccc(S(=O)(=O)n2c(C3(O)C=CC(=O)C=C3)cc3ccncc32)cc1 | 2 | – | –
2 | CCOC(=O)Nc1ccc(S(=O)(=O)n2c(C3(O)C=CC(=O)C=C3)cc3ccccc32)cc1 | 2 | – | –
3 | COC(=O)CCc1ccc(S(=O)(=O)n2c(C3(O)C=CC(=O)C=C3)cc3ccccc32)cc1 | 2 | – | –
4 | O=C1C=CC(O)(C#Cc2ccc(CC(=O)Nc3ccccc3)cc2)C=C1 | 0.3 | – | –
5 | Nc1nc(N)nc(-n2cc(C3(O)C=CC(=O)C=C3)nn2)n1 | > 8 | > 50000 | –
6 | O=C1C=CC(O)(c2nc3ccccc3s2)C=C1 | 2 | 180 | 77
7 | COc1ccc(Cn2cc(C3(O)C=CC(=O)C=C3)nn2)cc1 | 3 | – | –
8 | N=C(N)c1ccc(-n2cc(C3(O)C=CC(=O)C=C3)nn2)cc1 | > 5 | > 50000 | –
9 | Oc1ccc(-c2nc3ccccc3s2)cc1 | – | > 50000 | > 50000
10 | O=C1C=CC(O)(c2cc3ccccc3n2S(=O)(=O)c2ccc(CCCO)cc2)C=C1 | 2 | – | –
11 | O=C1C=CC(O)(c2cc3ccccc3n2S(=O)(=O)c2ccc(CCC(=O)N3CCOCC3)cc2)C=C1 | 2 | – | –
12 | Nc1nc(N)nc(NCCCOC(=O)CCc2ccc(S(=O)(=O)n3c(C4(O)C=CC(=O)C=C4)cc4ccccc43)cc2)n1 | 2.7 | – | –
13 | O=C1C=CC(O)(c2cc3ccccc3n2S(=O)(=O)c2ccc(CCC(=O)O)cc2)C=C1 | 4.5 | – | –
14 | CN1CCN(CCCc2ccc(S(=O)(=O)n3c(C4(O)C=CC(=O)C=C4)cc4ccccc43)cc2)CC1 | 3 | – | –
15 | C#CC1(O)C=CC(=O)C=C1 | 1 | – | –
16 | O=C1C=CC(O)(c2ccccc2)C=C1 | 2 | 1700 | 750
17 | O=C1C=CC(O)(c2cc3cnccc3n2S(=O)(=O)c2ccccc2)C=C1 | 2 | – | –
18 | CS(=O)(=O)c1ccc(S(=O)(=O)n2c(C3(O)C=CC(=O)C=C3)cc3ccccc32)cc1 | 2 | – | –
19 | O=C1C=CC(O)(c2cn(CCC(=O)Nc3ccccc3)nn2)C=C1 | 7 | – | –
20 | CC(=O)NCCc1ccc(S(=O)(=O)n2c(C3(O)C=CC(=O)C=C3)cc3ccccc32)cc1 | 3 | – | –
21 | O=C1C=CC(O)(c2cc3ccccc3n2S(=O)(=O)c2ccccc2)C=C1 | 2 | 110 | 53
22 | Nc1nc(N)nc(NCCCNC(=O)CCc2ccc(S(=O)(=O)n3c(C4(O)C=CC(=O)C=C4)cc4ccccc43)cc2)n1 | 5.6 | – | –
23 | O=C1C=CC(O)(c2cc3ccc(F)cc3n2S(=O)(=O)c2ccccc2)C=C1 | 2 | 170 | 100
24 | COc1ccc(-n2cc(C3(O)C=CC(=O)C=C3)nn2)cc1 | 2 | 310 | 130
25 | CC(=O)OC[C@H]1O[C@@H](n2cc(C3(O)C=CC(=O)C=C3)nn2)[C@H](OC(C)=O)[C@@H](OC(C)=O)[C@H]1OC(C)=O | > 5 | – | –
26 | CN1CCN(C(=O)CCc2ccc(S(=O)(=O)n3c(C4(O)C=CC(=O)C=C4)cc4ccccc43)cc2)CC1 | 3 | – | –
27 | O=C1C=CC(O)(c2cc3ccccc3n2S(=O)(=O)c2ccc(CCCN3CCOCC3)cc2)C=C1 | 3 | – | –
28 | O=C1C=CC(O)(c2nc3ccccc3s2)C(Cl)=C1 (configuration not stated) | 1 | – | –
29 | O=C1C=CC(O)(c2cn(-c3ccc4ncsc4c3)nn2)C=C1 | 3 | – | –
